Measurements as given in article PMC5035790 (Annals of Oncology, 2016).

Test system: patients with advanced solid tumors or non-Hodgkin's lymphoma
Assay: Phase I dose-escalation study: safety, tolerability, MTD, adverse events
Assay type: in vivo, human
In short: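 Adults with advanced solid tumours (plus NHL and type 2 diabetic expansion cohorts) received a 1-h IV infusion on days 1, 8 and 15 of 28-day cycles over 0.1–1.2 mg/kg. Accelerated titration escalated the dose by 100% per cohort. MTD was the highest dose given to six patients with ≤1 DLT. Fasting was 8 h pre- and 3 h post-start on cycle 1 day 1. AEs were assessed at planned times each cycle and at follow-up.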

Compound: COc1c(OCCCN2CCOCC2)ccc2c1N=C(NC(=O)c1cnc(N)nc1)N1CCN=C21 [copanlisib, Copanlisib]
- dose-limiting toxicities (DLTs) (0.8 mg/kg dose-escalation cohort): no DLTs
- dose modifications caused by drug-related AEs (14 of 57 patients): 25%
- Any drug-related AE (NHL expansion, 0.8 mg/kg, n=9): 8 (89) n (%)
- Drug-related AEs of grade 3 (NHL expansion, 0.8 mg/kg, n=9): 5 (56) n (%)
- Drug-related AEs of grade 4 (NHL expansion, 0.8 mg/kg, n=9): 1 (11) n (%)
- Drug-related diarrhea, all grades (NHL expansion, 0.8 mg/kg, n=9): 3 (33) n (%)
- Drug-related diarrhea, grade 3 (NHL expansion, 0.8 mg/kg, n=9): 0 n (%)
- Drug-related fatigue, all grades (NHL expansion, 0.8 mg/kg, n=9): 3 (33) n (%)
- Drug-related fatigue, grade 3 (NHL expansion, 0.8 mg/kg, n=9): 0 n (%)
- Drug-related hyperglycemia, all grades (NHL expansion, 0.8 mg/kg, n=9): 8 (89) n (%)
- Drug-related hyperglycemia, grade 3 (NHL expansion, 0.8 mg/kg, n=9): 3 (33) n (%)
- Drug-related hypertension, all grades (NHL expansion, 0.8 mg/kg, n=9): 3 (33) n (%)
- Drug-related hypertension, grade 3 (NHL expansion, 0.8 mg/kg, n=9): 3 (33) n (%)
- Drug-related nausea, all grades (NHL expansion, 0.8 mg/kg, n=9): 7 (78) n (%)
- Drug-related nausea, grade 3 (NHL expansion, 0.8 mg/kg, n=9): 0 n (%)
- Drug-related oral cavity mucositis, all grades (NHL expansion, 0.8 mg/kg, n=9): 3 (33) n (%)
- Drug-related oral cavity mucositis, grade 3 (NHL expansion, 0.8 mg/kg, n=9): 0 n (%)
- Drug-related rash/desquamation, all grades (NHL expansion, 0.8 mg/kg, n=9): 2 (22) n (%)
- Drug-related rash/desquamation, grade 3 (NHL expansion, 0.8 mg/kg, n=9): 1 (11) n (%)
- Drug-related vomiting, all grades (NHL expansion, 0.8 mg/kg, n=9): 1 (11) n (%)
- Drug-related vomiting, grade 3 (NHL expansion, 0.8 mg/kg, n=9): 0 n (%)
- Drug-related hyperglycemia, all grades (all patients, n=57, text): 63%
- Drug-related hypertension, all grades (all patients, n=57, text): 21%
- Drug-related hypertension, grade 3 (all patients, n=57, text): 14%
- diarrhea, all-grade (all patients, n=57, text): 16%
- diarrhea, grade ≥3 (all patients, n=57, text): 2%
- drug-related rash, grade 3 (all patients, n=57, text): 7%
- Drug-related nausea, all grades (all patients, n=57, text, all events grade ≤2): 37%
- Any drug-related AE (cohort 1, 0.1 mg/kg, n=1): 1 (100) n (%)
- Drug-related AEs of grade 3 (cohort 1, 0.1 mg/kg, n=1): 0 n (%)
- Drug-related AEs of grade 4 (cohort 1, 0.1 mg/kg, n=1): 0 n (%)
- Drug-related diarrhea, all grades (cohort 1, 0.1 mg/kg, n=1): 0 n (%)
- Drug-related diarrhea, grade 3 (cohort 1, 0.1 mg/kg, n=1): 0 n (%)
- Drug-related fatigue, all grades (cohort 1, 0.1 mg/kg, n=1): 0 n (%)
- Drug-related fatigue, grade 3 (cohort 1, 0.1 mg/kg, n=1): 0 n (%)
- Drug-related hyperglycemia, all grades (cohort 1, 0.1 mg/kg, n=1): 0 n (%)
- Drug-related hyperglycemia, grade 3 (cohort 1, 0.1 mg/kg, n=1): 0 n (%)
- Drug-related hypertension, all grades (cohort 1, 0.1 mg/kg, n=1): 0 n (%)
- Drug-related hypertension, grade 3 (cohort 1, 0.1 mg/kg, n=1): 0 n (%)
- Drug-related nausea, all grades (cohort 1, 0.1 mg/kg, n=1): 0 n (%)
- Drug-related nausea, grade 3 (cohort 1, 0.1 mg/kg, n=1): 0 n (%)
- Drug-related oral cavity mucositis, all grades (cohort 1, 0.1 mg/kg, n=1): 0 n (%)
- Drug-related oral cavity mucositis, grade 3 (cohort 1, 0.1 mg/kg, n=1): 0 n (%)
- Drug-related rash/desquamation, all grades (cohort 1, 0.1 mg/kg, n=1): 0 n (%)
- Drug-related rash/desquamation, grade 3 (cohort 1, 0.1 mg/kg, n=1): 0 n (%)
- Drug-related vomiting, all grades (cohort 1, 0.1 mg/kg, n=1): 0 n (%)
- Drug-related vomiting, grade 3 (cohort 1, 0.1 mg/kg, n=1): 0 n (%)
- Any drug-related AE (cohort 2, 0.2 mg/kg, n=3): 3 (100) n (%)
- Drug-related AEs of grade 3 (cohort 2, 0.2 mg/kg, n=3): 2 (67) n (%)
- Drug-related AEs of grade 4 (cohort 2, 0.2 mg/kg, n=3): 0 n (%)
- Drug-related diarrhea, all grades (cohort 2, 0.2 mg/kg, n=3): 2 (67) n (%)
- Drug-related diarrhea, grade 3 (cohort 2, 0.2 mg/kg, n=3): 1 (33) n (%)
- Drug-related fatigue, all grades (cohort 2, 0.2 mg/kg, n=3): 1 (33) n (%)
- Drug-related fatigue, grade 3 (cohort 2, 0.2 mg/kg, n=3): 0 n (%)
- Drug-related hyperglycemia, all grades (cohort 2, 0.2 mg/kg, n=3): 1 (33) n (%)
- Drug-related hyperglycemia, grade 3 (cohort 2, 0.2 mg/kg, n=3): 0 n (%)
- Drug-related hypertension, all grades (cohort 2, 0.2 mg/kg, n=3): 0 n (%)
- Drug-related hypertension, grade 3 (cohort 2, 0.2 mg/kg, n=3): 0 n (%)
- Drug-related nausea, all grades (cohort 2, 0.2 mg/kg, n=3): 3 (100) n (%)
- Drug-related nausea, grade 3 (cohort 2, 0.2 mg/kg, n=3): 0 n (%)
- Drug-related oral cavity mucositis, all grades (cohort 2, 0.2 mg/kg, n=3): 1 (33) n (%)
- Drug-related oral cavity mucositis, grade 3 (cohort 2, 0.2 mg/kg, n=3): 0 n (%)
- Drug-related rash/desquamation, all grades (cohort 2, 0.2 mg/kg, n=3): 0 n (%)
- Drug-related rash/desquamation, grade 3 (cohort 2, 0.2 mg/kg, n=3): 0 n (%)
- Drug-related vomiting, all grades (cohort 2, 0.2 mg/kg, n=3): 1 (33) n (%)
- Drug-related vomiting, grade 3 (cohort 2, 0.2 mg/kg, n=3): 0 n (%)
- Any drug-related AE (cohort 3, 0.4 mg/kg, n=3): 2 (67) n (%)
- Drug-related AEs of grade 3 (cohort 3, 0.4 mg/kg, n=3): 1 (33) n (%)
- Drug-related AEs of grade 4 (cohort 3, 0.4 mg/kg, n=3): 0 n (%)
- Drug-related diarrhea, all grades (cohort 3, 0.4 mg/kg, n=3): 0 n (%)
- Drug-related diarrhea, grade 3 (cohort 3, 0.4 mg/kg, n=3): 0 n (%)
- Drug-related fatigue, all grades (cohort 3, 0.4 mg/kg, n=3): 0 n (%)
- Drug-related fatigue, grade 3 (cohort 3, 0.4 mg/kg, n=3): 0 n (%)
- Drug-related hyperglycemia, all grades (cohort 3, 0.4 mg/kg, n=3): 1 (33) n (%)
- Drug-related hyperglycemia, grade 3 (cohort 3, 0.4 mg/kg, n=3): 0 n (%)
- Drug-related hypertension, all grades (cohort 3, 0.4 mg/kg, n=3): 1 (33) n (%)
- Drug-related hypertension, grade 3 (cohort 3, 0.4 mg/kg, n=3): 1 (33) n (%)
- Drug-related nausea, all grades (cohort 3, 0.4 mg/kg, n=3): 0 n (%)
- Drug-related nausea, grade 3 (cohort 3, 0.4 mg/kg, n=3): 0 n (%)
- Drug-related oral cavity mucositis, all grades (cohort 3, 0.4 mg/kg, n=3): 0 n (%)
- Drug-related oral cavity mucositis, grade 3 (cohort 3, 0.4 mg/kg, n=3): 0 n (%)
- Drug-related rash/desquamation, all grades (cohort 3, 0.4 mg/kg, n=3): 0 n (%)
- Drug-related rash/desquamation, grade 3 (cohort 3, 0.4 mg/kg, n=3): 0 n (%)
- Drug-related vomiting, all grades (cohort 3, 0.4 mg/kg, n=3): 0 n (%)
- Drug-related vomiting, grade 3 (cohort 3, 0.4 mg/kg, n=3): 0 n (%)
- Any drug-related AE (cohort 4, 0.8 mg/kg, n=7): 7 (100) n (%)
- Drug-related AEs of grade 3 (cohort 4, 0.8 mg/kg, n=7): 4 (57) n (%)
- Drug-related AEs of grade 4 (cohort 4, 0.8 mg/kg, n=7): 0 n (%)
- Drug-related diarrhea, all grades (cohort 4, 0.8 mg/kg, n=7): 1 (14) n (%)
- Drug-related diarrhea, grade 3 (cohort 4, 0.8 mg/kg, n=7): 0 n (%)
- Drug-related fatigue, all grades (cohort 4, 0.8 mg/kg, n=7): 0 n (%)
- Drug-related fatigue, grade 3 (cohort 4, 0.8 mg/kg, n=7): 0 n (%)
- Drug-related hyperglycemia, all grades (cohort 4, 0.8 mg/kg, n=7): 7 (100) n (%)
